From ChEMBL document CHEMBL1134627, “Synthesis of novel, potent, diol-based HIV-1 protease inhibitors via intermolecular pinacol homocoupling of (2S)-2-benzyloxymethyl-4-phenylbutanal” (J Med Chem, 2001) come the findings set out here.

Experiment [1] has as its system MT4. The experiment can be described thus: Inhibitory activity against MT-4 cells. The experiment is classed as functional. The settings on record: Homo sapiens, read-out: ED50 (the source's name). The essentials:
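HIV-induced cytopathic effect measured in MT-4 cells, with cell viability read out using the vital dye XTT. ED50 was calculated from the percent cytoprotection for each compound.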

In experiment [2] the test system is MT4. The experiment can be described thus: Inhibitory activity against MT-4 cells, in the presence of human serum. The format is functional. The settings on record: read-out: ED50 (the source's name). The essentials:
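HIV cytopathic assay in MT-4 cells run in the presence of 40% human serum, with viability read out using the vital dye XTT. ED50 was calculated from the percent cytoprotection.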

In experiment [3] the target is Human immunodeficiency virus type 1 protease (Human immunodeficiency virus 1, UniProt Q72874). The experiment can be described thus: Inhibitory activity against HIV-1 protease (Escherichia coli). The method in brief:
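Recombinant HIV-1 protease, cloned and expressed in E. coli. Ki values were determined with a fluorometric assay.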

A word on the Ki: it is the dissociation constant of the complex between target and ligand, obtained from inhibition or displacement. Read a high Ki as weaker binding.

As to `O=C(NC1c2ccccc2C[C@H]1O)[C@H](OCc1ccccc1)[C@H](O)[C@@H](O)[C@@H](OCc1ccccc1)C(=O)N[C@H]1c2ccccc2C[C@H]1O` (some centres not stated), the EC50 in the experiment on MT4 [1] came to 96 nM; in the experiment on MT4 [2], 1500 nM. The compound further registered a Ki in experiment [3] of 0.6 nM.
Take `CNC(=O)[C@@H](NC(=O)[C@H](CCc1ccccc1)[C@H](O)[C@H](O)[C@@H](CCc1ccccc1)C(=O)N[C@H](C(=O)NC)C(C)C)C(C)C`: the EC50 in the experiment on MT4 [1] and in the experiment on MT4 [2] was above 10000 nM each time. The Ki in experiment [3] was found to be 112 nM.
For `CNC(=O)[C@@H](NC(=O)[C@H](CCc1ccccc1)[C@@H](O)[C@H](O)[C@@H](CCc1ccccc1)C(=O)N[C@H](C(=O)NC)C(C)C)C(C)C`, the results for the EC50 in the experiment on MT4 [1] and with MT4 [2] were 1900 nM and 1400 nM, respectively. For the same compound, the affinity in experiment [3], expressed as Ki, was 0.4 nM.
As for `O=C(NC1c2ccccc2C[C@H]1O)[C@H](CCc1ccccc1)[C@@H](O)[C@H](O)[C@@H](CCc1ccccc1)C(=O)N[C@H]1c2ccccc2C[C@H]1O` (some centres not stated), the EC50 is 93 nM with MT4 [1] and 390 nM with MT4 [2]. This compound also had a Ki in experiment [3] of 1.1 nM.
Consider `CNC(=O)[C@@H](NC(=O)[C@H](OCc1ccccc1)[C@H](O)[C@@H](O)[C@@H](OCc1ccccc1)C(=O)N[C@H](C(=O)NC)C(C)C)C(C)C`, for which the figures for the EC50 with MT4 [1] and in the experiment with MT4 [2] were 1300 nM and 34000 nM, respectively.
For `O=C(NC1c2ccccc2C[C@H]1O)[C@H](CCc1ccccc1)[C@H](O)[C@H](O)[C@@H](CCc1ccccc1)C(=O)N[C@H]1c2ccccc2C[C@H]1O` (some centres not stated), the EC50 in the experiment on MT4 [1] is above 10000 nM; in the experiment with MT4 [2] it was 15000 nM. The same compound had an inhibitory constant (Ki) in experiment [3] of 28 nM.
